# Results taken from article PMC10558795 (Redox Biology, 2023).
# Counter-ions that a name gives are not always drawn. Like-named read-outs stand apart in the source and are kept apart here.
# How the values were obtained:
# [1] = test system: NRF2 activity (NQO1-YFP signal, CDDO-activated); assay: High-throughput screen and dose response: NRF2 activity; format: cell-based, human
# In short: (§1)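 NQO1-YFP H1299 reporter cells (YFP in NQO1 intron 1, constitutive mCherry) were seeded 1000/well in 384-well plates and cultured overnight. Primary screen: 1 μM compound in 0.1% DMSO, one well each, with CDDO 200 nM and 0.1% DMSO controls. Retests used 10-point serial dilutions from 10 µM in triplicate, with brusatol control. Imaged at 0, 24, 48, 64 h (YFP = NRF2 activity, mCherry = viability); IC₅₀ by curve fit.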
# NQO1-YFP H1299 cells = assay: Cell viability; format: cell-based, human
# In short: as §1
# KYSE70 cells = assay: High-content cytotoxicity screen; format: cell-based, human
# In short: (§2)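 Cells were seeded at 1200/well in 384-well plates and cultured overnight. Test compound was added at […] serial dilution from 10 µM, in triplicate, for 3 days. Controls were 0.1% DMSO (negative), 30 µM benzethonium chloride and 0.1% Triton X-100 added just before staining (positive). Cells were stained with 0.5 µg/ml Hoechst and 100 nM YOYO1, four 4× images per well. Normalized total-cell and dead-cell percentages were fitted for IC₅₀.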
# KYSE180 cells = assay: High-content cytotoxicity screen; format: cell-based, human
# In short: as §2
# [2] = test system: NRF2 and NQO1 expression in NRF2^Mut-KYSE70 cells; assay: Western blotting of NRF2 and NQO1 expression in KYSE70 cells; format: cell-based, human
# In short: (§3)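 Nuclear and cytosolic fractions prepared with an extraction kit, or whole-cell lysates in RIPA buffer. Proteins separated by SDS-PAGE, transferred to nitrocellulose, blocked and probed with primary antibody overnight at 4 °C. Chemiluminescence detected on film and quantified by densitometry; band data as mean ± SD, Student's t-test.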
# [3] = test system: NRF2 and NQO1 expression in NRF2^Mut-KYSE180 cells; assay: Western blotting of NRF2 and NQO1 expression in KYSE180 cells; format: cell-based, human
# In short: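 NRF2-mutant KYSE180 cells (37 °C, 5% CO₂) treated with test compound; nuclear and cytosolic fractions prepared with a nuclear extraction kit. Proteins separated by SDS-PAGE onto nitrocellulose, primary antibody overnight at 4 °C, chemiluminescence on film. Bands quantified by densitometry, mean ± SD, Student's t-test.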
# [4] = test system: human NRF2 target genes in KYSE70 cells; assay: RNAseq of KYSE70 cells; format: cell-based; conditions: PYR 10 μM for 72 h, MIT 20 nM for 72 h
# In short: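 Total RNA from treated and control cells made into Illumina libraries and sequenced (150 bp). Reads aligned to hg38 with RefSeq annotation and counted per gene; DEGs called by fold-change cut-off and corrected p-values. Gene set enrichment analysis performed; overall NRF2 target-gene mRNA level calculated on natural log scale.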
# [5] = test system: NFE2L2 mRNA and NRF2 target genes; assay: qPCR of NFE2L2 mRNA and NRF2 target genes; format: cell-based, human
# In short: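 Gene expression quantified by real-time PCR using gene-specific primers and TaqMan probes on a 96-well real-time PCR system.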
# [6] = test system: ABCG2 and TOP2A expression; assay: ABCG2 and TOP2A expression in KYSE70 cells; format: cell-based, human
# global translation = assay: Protein synthesis assay; format: cell-based, human; conditions: KYSE70; PYR 10 μM, MIT 20 nM; CHX positive control
# In short: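 KYSE70 cells (37 °C, 5% CO₂) seeded at 2000 cells/well in 96-well plates; exposed to test compound or cycloheximide (positive control) in triplicate. Global translation measured with a commercial protein synthesis assay kit per manufacturer's protocol; cells imaged on a high-content imager.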
# NRF2-ARE binding = NRF2-ARE binding (Homo sapiens, UniProt Q16236, W24C); assay: ELISA-based TransAM NRF2-ARE binding assay with KYSE70 nuclear extracts
# NRF2-ARE binding, sequence (Q16236 whole entry W24C): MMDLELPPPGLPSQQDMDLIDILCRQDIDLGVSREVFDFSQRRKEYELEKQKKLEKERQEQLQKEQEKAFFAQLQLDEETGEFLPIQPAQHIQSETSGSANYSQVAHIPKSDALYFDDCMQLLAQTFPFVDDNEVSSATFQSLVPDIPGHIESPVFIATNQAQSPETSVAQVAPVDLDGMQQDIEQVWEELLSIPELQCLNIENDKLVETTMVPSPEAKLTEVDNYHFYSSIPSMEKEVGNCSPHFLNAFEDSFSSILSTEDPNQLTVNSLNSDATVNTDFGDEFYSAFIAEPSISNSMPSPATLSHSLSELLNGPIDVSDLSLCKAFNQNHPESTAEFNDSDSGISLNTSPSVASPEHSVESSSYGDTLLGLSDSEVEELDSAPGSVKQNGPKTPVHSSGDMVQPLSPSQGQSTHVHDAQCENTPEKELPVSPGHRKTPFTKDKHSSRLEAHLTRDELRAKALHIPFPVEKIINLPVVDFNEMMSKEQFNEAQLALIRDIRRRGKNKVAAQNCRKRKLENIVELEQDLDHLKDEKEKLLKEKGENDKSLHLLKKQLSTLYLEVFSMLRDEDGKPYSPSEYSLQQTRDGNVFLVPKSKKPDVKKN
# In short: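 TransAM ELISA: nuclear extract from untreated KYSE70 cells (20 μg/well) added to wells containing ARE oligonucleotide. Test compound, competitor or mutated competitor added, then 1 h incubation with mild agitation and washing. Anti-NRF2 antibody 1 h, then HRP-conjugated secondary antibody and substrate; A450nm read.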
# NRF2 (NRF2^Mut-KYSE180) = NRF2 (NRF2^Mut-KYSE180) (Homo sapiens, UniProt Q16236, D77V); assay: CHX chase analysis of NRF2 half-life in KYSE180 cells; format: cell-based; conditions: PYR 10 μM, MIT 20 nM
# NRF2 (NRF2^Mut-KYSE180), sequence (Q16236 whole entry D77V): as the sequence (Q16236 whole entry W24C) above, with C24W, D77V counted along it
# In short: (§4)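 Cells were grown in RPMI1640 GlutaMAX with 10% FBS and 1% penicillin/streptomycin at 37 °C, 5% CO₂. They were pre-incubated 4 h with test compound, then given 200 μg/ml cycloheximide to block protein synthesis. Cells were harvested at set time points after cycloheximide. Total lysates were run on SDS-PAGE and blotted for NRF2 and GAPDH, and band densities were used to calculate NRF2 half-life.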
# NRF2 (NRF2^WT-KYSE450) = NRF2 (NRF2^WT-KYSE450) (Homo sapiens, UniProt Q16236); assay: CHX chase analysis of NRF2 half-life in KYSE450 cells; format: cell-based; conditions: PYR 10 μM, MIT 20 nM
# NRF2 (NRF2^WT-KYSE450), sequence (Q16236 whole entry): as the sequence (Q16236 whole entry W24C) above, with C24W counted along it
# In short: as §4
# [7] = 90 mg/m^2, intravenous injection, cited from earlier work
# [8] = test system: NRF2 expression in NRF2^WT-KYSE450 cells; assay: NRF2 expression in KYSE450 cells; format: cell-based, human
# In short: as §3
# [9] = Homo sapiens, NCI-H1299, read-out: NRF2 inhibition (IC50, μM)
# [10] = Homo sapiens, NCI-H1299, read-out: Cell viability (IC50, μM)
# [11] = Homo sapiens, KYSE-70, 72 h, read-out: Cell death (IC50, μM)
# [12] = Homo sapiens, KYSE-70, 72 h, read-out: Cell proliferation (IC50, μM)
# [13] = Homo sapiens, KYSE-180, 72 h, read-out: Cell proliferation (IC50, μM)
# [14] = read-out: NRF2 inhibition (IC50), H1299-NQO1-YFP cells, CDDO-activated YFP signal
# [15] = read-out: Cell viability (IC50), H1299-NQO1-YFP cells
# [16] = read-out: Cell death (IC50), KYSE70, 3 days
# [17] = read-out: Cell proliferation (IC50), KYSE70, 3 days
# [18] = read-out: Cell death (IC50), KYSE180, 3 days
# [19] = read-out: Cell proliferation (IC50), KYSE180, 3 days
compound,measurement,setting,value
"O=C1c2c(O)ccc(O)c2C(=O)c2c(NCCNCCO)ccc(NCCNCCO)c21 [MIT, mitoxantrone dihydrochloride]",IC50,[1]; [9],0.035 µM
same,IC50,NQO1-YFP H1299 cells; [10],> 10 µM
same,IC50,KYSE70 cells; [11],0.00324 µM
same,IC50,KYSE70 cells; [12],0.00584 µM
same,IC50,"KYSE180 cells; Homo sapiens, KYSE-180, 72 h, read-out: Cell death (IC50, μM)",0.00522 µM
same,IC50,KYSE180 cells; [13],0.00457 µM
same,Expression of nuclear NRF2 and cytoplasmic NQO1,[2]; KYSE70 cells,inhibited the expression of nuclear NRF2 and cytoplasmic NQO1 in a dose- and time-dependent manner
same,Expression of nuclear NRF2 and cytoplasmic NQO1,[3],inhibited the expression of nuclear NRF2 and cytoplasmic NQO1 in a dose- and time-dependent manner
same,Overall mRNA expression level of human NRF2 target genes,[4],significantly reduced
same,"NFE2L2 mRNA and NRF2 target genes (AKR1B10, AKR1C2, AKR1C3, PGD, SLC7A11, TKT) by qPCR",[5],downregulation
same,ABCG2 and TOP2A expression,[6],increased
same,Global translation,global translation,Neither PYR (10 μM) nor MIT (20 nM) inhibited global translation
same,NRF2-ARE binding activity,NRF2-ARE binding,did not observe any changes
same,Effect on NRF2 half-life,NRF2 (NRF2^Mut-KYSE180),shortened NRF2 half-life
same,Effect on NRF2 half-life,NRF2 (NRF2^WT-KYSE450),not changed
same,Cmax in the plasma,[7],6430 ± 2430 ng/mL
same,Cmax,[7]; read-out: Cmax in the plasma,12.4 ± 4.7 µM
CCOc1ccc2c(c1)C(C)=CC(C)(C)N2 [Ethoxyquin],IC50,[1]; [9],0.29 µM
same,IC50,NQO1-YFP H1299 cells; [10],> 10 µM
same,IC50,KYSE70 cells; [12],> 10 µM
same,IC50,KYSE180 cells; [13],> 10 µM
CCC(NC(C)C)C(O)c1ccc(O)c(O)c1 (stereo not shown) [Isoetharine mesylate],IC50,[1]; [9],0.49 µM
same,IC50,NQO1-YFP H1299 cells; [10],> 10 µM
same,IC50,KYSE70 cells; [12],> 10 µM
same,IC50,KYSE180 cells; [13],> 10 µM
CC(C)NC[C@H](O)c1ccc(O)c(O)c1 [Isoproterenol bitratrate],IC50,[1]; [14],0.43 µM
same,IC50,NQO1-YFP H1299 cells; [15],> 10 µM
same,IC50,KYSE70 cells; [16],> 10 µM
same,IC50,KYSE70 cells; [17],4.9 µM
same,IC50,KYSE180 cells; [18],> 10 µM
same,IC50,KYSE180 cells; [19],> 10 µM
CC(C)NCC(O)c1ccc(O)c(O)c1 (stereo not shown) [Isoproterenol hydrochloride],IC50,[1]; [9],0.84 µM
same,IC50,NQO1-YFP H1299 cells; [10],> 10 µM
same,IC50,KYSE70 cells; [11],> 10 µM
same,IC50,KYSE70 cells; [12],5.2 µM
same,IC50,KYSE180 cells; [13],> 10 µM
CN1CC[C@@]2(C)c3cc(O)ccc3N(C)[C@@H]12 [Eseroline fumarate],IC50,[1]; [14],0.26 µM
same,IC50,NQO1-YFP H1299 cells; [15],> 10 µM
same,IC50,KYSE70 cells; [16],> 10 µM
same,IC50,KYSE70 cells; [17],10 µM
same,IC50,KYSE180 cells; [18],> 10 µM
same,IC50,KYSE180 cells; [19],> 10 µM
Nc1nc(N)c2nc(-c3ccccc3)c(N)nc2n1 [Triamterene],IC50,[1]; [9],0.72 µM
same,IC50,NQO1-YFP H1299 cells; [10],3.7 µM
same,IC50,KYSE70 cells; [11],> 10 µM
same,IC50,KYSE70 cells; [12],7.7 µM
same,IC50,KYSE180 cells; [13],> 10 µM
"CN(Cc1cnc2nc(N)nc(N)c2n1)c1ccc(C(=O)N[C@@H](CCC(=O)O)C(=O)O)cc1 [MTX, methotrexate]",NRF2 expression,[2]; NRF2^Mut-KYSE70 cells,significantly inhibited NRF2 expression
same,NRF2 expression,[8],significantly inhibited NRF2 expression
